Results taken from ChEMBL document CHEMBL1148461, “Discovery of the first non-peptide full agonists for the human bradykinin B(2) receptor incorporating 4-(2-picolyloxy)quinoline and 1-(2-picolyl)benzimidazole frameworks” (J Med Chem, 2004).

What was measured:
B2 bradykinin receptor [1] = molecular target: T1, B2 bradykinin receptor (Homo sapiens, UniProt P30411); assay: Inhibition of [3H]BK (1.0 nM) binding to the human bradykinin receptor B2, expressed in CHO cells; assay type: cell-based
T1 sequence (P30411 whole entry): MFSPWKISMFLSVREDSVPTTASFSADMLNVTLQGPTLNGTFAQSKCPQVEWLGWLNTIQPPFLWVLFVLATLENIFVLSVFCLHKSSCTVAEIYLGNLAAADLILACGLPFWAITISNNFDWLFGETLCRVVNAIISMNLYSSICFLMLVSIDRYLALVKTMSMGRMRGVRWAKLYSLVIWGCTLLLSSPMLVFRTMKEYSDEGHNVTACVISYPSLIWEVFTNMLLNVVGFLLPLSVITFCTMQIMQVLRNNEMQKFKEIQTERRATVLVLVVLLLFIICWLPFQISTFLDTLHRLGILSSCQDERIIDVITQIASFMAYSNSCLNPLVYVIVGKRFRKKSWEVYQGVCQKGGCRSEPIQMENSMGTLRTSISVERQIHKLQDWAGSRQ
Method in brief: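 Whole CHO (dhfr-) cells stably expressing human B2, seeded 3.0 × 10^4 cells/well and cultured 1 day. Incubated with 1.0 nM [3H]BK plus test compound for 2 h at 4 °C in pH 7.2 HEPES/N-methyl-D-glucamine buffer with bacitracin, enalaprilat and 0.1% BSA. Cells lysed in SDS/NaOH for scintillation counting. Nonspecific binding with 1 μM BK; three experiments.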

B2 bradykinin receptor [2] = molecular target: T2, B2 bradykinin receptor (Cavia porcellus, UniProt O70526); assay: Concentration required to inhibit specific binding of [3H]-BK(0.06 nM) to the bradykinin receptor B2
T2 sequence (O70526 whole entry): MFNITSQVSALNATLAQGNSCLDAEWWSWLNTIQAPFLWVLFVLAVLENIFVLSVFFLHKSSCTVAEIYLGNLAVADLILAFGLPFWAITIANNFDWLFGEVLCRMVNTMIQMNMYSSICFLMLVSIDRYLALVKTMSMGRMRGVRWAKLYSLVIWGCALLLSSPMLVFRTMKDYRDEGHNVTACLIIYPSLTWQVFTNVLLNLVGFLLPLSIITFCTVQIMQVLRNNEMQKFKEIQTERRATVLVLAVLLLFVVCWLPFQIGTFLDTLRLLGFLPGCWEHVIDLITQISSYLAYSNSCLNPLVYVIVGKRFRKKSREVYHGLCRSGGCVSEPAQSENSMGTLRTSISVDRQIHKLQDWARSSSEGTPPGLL
Method in brief: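 Guinea pig (male Hartley) ileum membranes in pH 6.8 TES buffer with phenanthroline, bacitracin, DTT, captopril and 0.1% BSA; 0.2 mg protein/mL incubated with 0.06 nM [3H]BK and varying test concentrations, 60 min at room temperature; filtration on glass fiber filters, scintillation counting. Nonspecific binding with 1 μM unlabeled BK. IC50 averaged over at least three determinations.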

[3] = molecular target: T3, B2 bradykinin receptor (Homo sapiens) (UniProt P30411); assay: (§1) Relative induced inositol phosphate formation in CHO cells expressing the human B2 receptor compared to bradykinin (10 nM); assay type: functional, cell-based
T3 sequence (whole entry): T1 sequence (P30411 whole entry)
Method in brief: (§2)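 Human B2-expressing CHO cells labeled with [3H]inositol (1 μCi/mL) for 24 h, preincubated with 10 mM LiCl, then exposed to compound for 30 min at 37 °C. Stopped with 5% TCA; IP1–IP3 separated by anion-exchange chromatography and counted. Basal radioactivity subtracted; response expressed relative to 10 nM BK.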

[4] = molecular target: T3, B2 bradykinin receptor (Homo sapiens); assay: as §1; assay type: functional, cell-based; method in brief: as §2; remark: listed apart in the source
B2 bradykinin receptor [5] = molecular target: T2, B2 bradykinin receptor; assay: Concentration required to inhibit specific binding of [3H]-BK(0.06 nM) to the B2 receptor in guinea pig ileum membrane;; assay type: tissue-based
Method in brief: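 Male Hartley guinea pig ileum membranes (homogenised, 1000g debris spin, 10000g pellet) at 0.2 mg protein/mL in pH 6.8 TES buffer with 1,10-phenanthroline, bacitracin, DTT, captopril, 0.1% BSA; incubated with 0.06 nM [3H]BK and varying compound concentrations, 60 min room temperature; GF/B filtration, scintillation counting. Nonspecific binding with 1 μM unlabeled BK; three experiments; IC50 averaged from ≥3 determinations.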

WI-38 [6] = assay: Relative agonistic activity (10 uM) induced PGE-2 production in human fibroblast WI-38 cells compared to bradykinin (100 nM); assay type: functional
Method in brief: (§3)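 WI-38 human fibroblasts seeded 1 × 10^5 cells/well in E-MEM with 1% FBS, cultured 24 h. Medium replaced with Hanks-BSA buffer, then test compound for 30 min at 37 °C. Supernatant PGE2 measured by EIA, with control (no compound) subtracted. Result expressed relative to 100 nM BK.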

WI-38 [7] = assay: Relative agonistic activity (1 uM) induced PGE-2 production in human fibroblast WI-38 cells compared to bradykinin (100 nM); assay type: functional; method in brief: as §3
[8] = molecular target: T3, B2 bradykinin receptor (Homo sapiens); assay: Relative agonistic activity (10 uM) induced inositol phosphate formation in CHO cells expressing the human B2 receptor compared to bradykinin (10 nM); assay type: functional, cell-based; method in brief: as §2

| Structure (SMILES) | IC50 (B2 bradykinin receptor [1]) [nM] | IC50 (B2 bradykinin receptor [2]) [nM] | Relative agonistic activity [3] [%] | Relative agonistic activity [4] [%] | IC50 (B2 bradykinin receptor [5]) [nM] | Relative agonistic activity (WI-38 [6]) [%] | Relative agonistic activity (WI-38 [7]) [%] | Relative agonistic activity [8] [%] |
| --- | --- | --- | --- | --- | --- | --- | --- | --- |
| CNC(=O)c1ccc(/C=C/C(=O)NCC(=O)N(C)c2ccc(Cl)c(COc3cccc4c(OC(C)C)cc(C)nc34)c2Cl)cc1 | 13 | 1.2 | – | – | – | – | – | – |
| Cc1cc(OCc2ccccn2)c2cccc(OCc3c(Cl)ccc(N(C)C(=O)CNC(=O)/C=C/c4ccc(NC(=O)c5ccncc5)cc4)c3Cl)c2n1 | 0.56 | – | 26.9 | 42.3 | 6.1 | – | – | – |
| COc1nc2c(OCc3c(Cl)ccc(N(C)C(=O)CNC(=O)/C=C/c4ccc(NC(C)=O)nc4)c3Cl)cccc2n1Cc1ccccc1 | 2.5 | 26 | – | – | – | 73.9 | 84.5 | – |
| Cc1cc(OCc2ccccn2)c2cccc(OCc3c(Cl)ccc(N(C)C(=O)CNC(=O)/C=C/c4ccc(NC(=O)Cc5ccncc5)nc4)c3Cl)c2n1 | 2.4 | – | 40.3 | 39.8 | – | – | – | – |
| Cc1cc(OCc2ccccn2)c2cccc(OCc3c(Cl)ccc(N(C)C(=O)CNC(=O)/C=C/c4ccc(C(=O)Nc5ccncc5)cc4)c3Cl)c2n1 | 0.4 | – | 47.4 | 36.7 | – | – | – | – |
| COCCn1c(OC)nc2c(OCc3c(Cl)ccc(N(C)C(=O)CNC(=O)/C=C/c4ccc(NC(C)=O)nc4)c3Cl)cccc21 | 3.5 | 4.6 | – | – | – | 54.8 | 38.3 | – |
| COc1nc2c(OCc3c(Cl)ccc(N(C)C(=O)CNC(=O)/C=C/c4ccc(NC(C)=O)nc4)c3Cl)cccc2n1Cc1ccccn1 | 0.68 | – | – | – | – | 89.5 | 114 | – |
| CCOC(=O)Cn1c(OC)nc2c(OCc3c(Cl)ccc(N(C)C(=O)CNC(=O)/C=C/c4ccc(NC(C)=O)nc4)c3Cl)cccc21 | 0.91 | 4.2 | – | – | – | 121 | – | – |
| CNC(=O)c1ccc(/C=C/C(=O)NCC(=O)N(C)c2ccc(Cl)c(COc3cccc4c(OCc5ccccn5)cc(C)nc34)c2Cl)cn1 | 1.4 | – | 57.6 | 50.5 | – | – | – | – |
| CNC(=O)c1ccc(/C=C/C(=O)NCC(=O)N(C)c2ccc(Cl)c(COc3cccc4c(OC)cc(C)nc34)c2Cl)cc1 | 8.1 | 0.23 | – | – | – | – | – | – |
| CNC(=O)c1ccc(/C=C/C(=O)NCC(=O)N(C)c2ccc(Cl)c(COc3cccc4c(OC5CCCC5)cc(C)nc34)c2Cl)cc1 | 61 | 25 | – | – | – | – | – | – |
| CNC(=O)c1ccc(/C=C/C(=O)NCC(=O)N(C)c2ccc(Cl)c(COc3cccc4c(OCc5ccccn5)cc(C)nc34)c2Cl)cc1OC | 0.69 | – | 73.9 | 54.9 | – | – | – | – |
| Cc1cc(OCc2ccccn2)c2cccc(OCc3c(Cl)ccc(N(C)C(=O)CNC(=O)/C=C/c4ccc(C(=O)N(C)C)cc4)c3Cl)c2n1 | 1.4 | – | 34.3 | 22.3 | – | – | – | – |
| CNC(=O)c1ccc(/C=C/C(=O)NCC(=O)N(C)c2ccc(Cl)c(COc3cccc4c(OCC(=O)N(C)C)cc(C)nc34)c2Cl)cc1 | 3.7 | 30 | 30.8 | – | – | – | – | 24.4 |
| CNC(=O)c1ccc(/C=C/C(=O)NCC(=O)N(C)c2ccc(Cl)c(COc3cccc4c(OCc5ccccn5)cc(C)nc34)c2Cl)cc1 | 0.41 | 2.3 | 59.5 | 51.3 | – | 140 | 81.2 | 56.9 |
| Cc1cc(OCc2ccccn2)c2cccc(OCc3c(Cl)ccc(N(C)C(=O)CNC(=O)/C=C/c4ccc(N5CCCC5=O)cc4)c3Cl)c2n1 | 0.83 | – | 67.4 | 42.9 | – | – | – | – |
| CCOC(=O)COc1cc(C)nc2c(OCc3c(Cl)ccc(N(C)C(=O)CNC(=O)/C=C/c4ccc(C(=O)NC)cc4)c3Cl)cccc12 | 2.6 | 20 | 53.7 | – | – | – | – | 66.4 |
| CCCOc1cc(C)nc2c(OCc3c(Cl)ccc(N(C)C(=O)CNC(=O)/C=C/c4ccc(C(=O)NC)cc4)c3Cl)cccc12 | 77 | 1.2 | – | – | – | – | – | – |
| COc1nc2c(OCc3c(Cl)ccc(N(C)C(=O)CNC(=O)/C=C/c4ccc(NC(C)=O)nc4)c3Cl)cccc2n1C | – | – | – | – | – | 24.2 | 4.2 | – |
| CCOc1cc(C)nc2c(OCc3c(Cl)ccc(N(C)C(=O)CNC(=O)/C=C/c4ccc(C(=O)NC)cc4)c3Cl)cccc12 | 34 | 0.19 | – | – | – | – | – | – |
| CC(=O)Nc1ccc(/C=C/C(=O)NCC(=O)N(C)c2ccc(Cl)c(COc3cccc4c(OCc5ccccn5)cc(C)nc34)c2Cl)cn1 | 1.2 | 1.2 | 57 | 43.4 | – | – | – | – |
| CNC(=O)c1ccc(/C=C/C(=O)NCC(=O)N(C)c2ccc(Cl)c(COc3cccc4c(OCC(=O)O)cc(C)nc34)c2Cl)cc1 | > 1000 | 50 | – | – | – | – | – | – |
